Published values gathered from unrelated publications.
Each line is one published result; the experiments were not run side by side.
Target: Histamine H3 receptor (HRH3, Homo sapiens, UniProt Q9Y5N1)

SMILES	observed	method	concentration	inhibition
CCN(CC)c1ccc(C2Nc3ccc(C(=O)c4ccccc4)cc3NC3=C2C(=O)CC(C)(C)C3)cc1 (stereo not drawn)	ligand displacement	radioligand	10 µM	43%
COc1ccc(-n2nc(OCCCN3CCCCC3)ccc2=O)cc1	ligand displacement	–	1 µM	23.3%
CCN(Cc1ccccc1C(F)(F)F)C(=O)C1CCN(S(=O)(=O)c2ccc3[nH]ncc3c2)CC1	ligand displacement	radioligand	10 µM	6%
CN1CCN(CCCOc2ccc(=O)n(-c3ccc(Cl)c(Cl)c3)n2)CC1	ligand displacement	–	1 µM	38.2%
O=C(c1ccc(F)cc1)N(Cc1ccccc1)C1CCCCC1	cell-free assay	–	10 µM	15%
CC(=O)Nc1ncc(CN2CCC[C@H](Cc3cc(C)nc(C)c3)C2)s1	ligand displacement	–	10 µM	10.8%
N#Cc1cc(Cn2c(N3CCCC3)nc3ccccc32)ccc1F	ligand displacement	–	10 µM	1.97%
CCS(=O)(=O)c1cc2cc(C[C@](O)(CC(C)(C)c3ccc(F)cc3C(N)=O)C(F)(F)F)[nH]c2cn1	ligand displacement	–	10 µM	11.7%
CCCNc1nc2ccccc2n1Cc1ccc(Cl)cc1	ligand displacement	–	10 µM	-5.56%
